According to ChEMBL document CHEMBL4304819, “Natural product pectolinarigenin exhibits potent anti-metastatic activity in colorectal carcinoma cells in vitro and in vivo” (2019):
Active and inactive are the calls of the source. No cut-off for these calls is given here.

Tests used:
[1] = tested on: CT26; experiment: Induction of apoptosis in mouse CT26 cells assessed as late apoptotic cells at 40 uM after 48 hrs by Annexin V-FITC/propidium iodide staining-based flow cytometric analysis (reference value: 6.49 %); format: functional
In short: (§1)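 CT26 cells seeded at 1–2 × 10^5 per well in six-well plates for 24 h, then exposed to PEC (0–40 μM) for 24 or 48 h. Cells harvested, washed twice in cold PBS, stained with Annexin V-FITC/PI and read by flow cytometry. Early apoptotic = Annexin V+ only; late apoptotic = Annexin V+/PI+. Mean ± SD of three experiments.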

[2] = tested on: CT26; experiment: Induction of apoptosis in mouse CT26 cells assessed as late apoptotic cells at 20 uM after 48 hrs by Annexin V-FITC/propidium iodide staining-based flow cytometric analysis (reference value: 6.49 %); format: functional; in short: as §1
[3] = tested on: SW48; experiment: Inhibition of colony formation in human SW48 cells assessed as reduction in size of colonies up to 40 uM incubated for 24 hrs supplemented with fresh medium containing compound every 3 days for 12 days by crystal violet staining-based microscopic analysis; format: functional, cell-based
In short: (§2)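 400–800 cells per well seeded in 6-well plates; after 24 h, PEC (0–40 μM) added. Medium with or without compound replaced every three days for 12 days. Colonies washed in cold PBS, fixed in methanol, stained 15 min with 0.5% crystal violet and counted under a microscope. Mean ± SD of three experiments.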

[4] = tested on: HCT-116; experiment: Inhibition of colony formation in human HCT116 cells assessed as reduction in number of colonies up to 40 uM incubated for 24 hrs supplemented with fresh medium containing compound every 3 days for 12 days by crystal violet staining-based microscopic analysis; format: functional, cell-based; in short: as §2
[5] = tested on: CT26; experiment: Antimigratory activity against mouse CT26 cells assessed as inhibition of cell migration after 48 hrs by crystal violet staining based Boyden-chamber cell migration assay; format: functional
In short: (§3)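 Boyden chamber, 8 μm pores: 1 × 10^5 cells in serum-free medium above, 10% FBS medium below, compound at various concentrations in both chambers; migration 48 h. Non-migrated cells swabbed off; migrated cells fixed in methanol, stained 0.5% crystal violet 20 min, counted in six random fields under light microscope; expressed as % inhibition versus untreated.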

[6] = tested on: SW48; experiment: Antiproliferative activity against human SW48 cells assessed as reduction in cell viability up to 40 uM by MTT assay; format: functional, cell-based; settings: TDE = time-dependent effect
In short: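 Exponentially growing cells (2–6 × 10^3 per well) seeded in 96-well plates for 24 h, then exposed to 0, 2.5, 5, 10, 20, 40 µM for 24, 48 and 72 h. MTT (5 mg/mL stock) added 2–4 h at 37 °C; formazan dissolved in DMSO, absorbance at 570 nm. Three independent experiments.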

[7] = tested on: HCT-116; experiment: Induction of apoptosis in human HCT116 cells assessed as early apoptotic cells at 20 uM after 48 hrs by Annexin V-FITC/propidium iodide staining-based flow cytometric analysis (reference value: 1.23 %); format: functional
In short: (§4)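 Cells (1–2 × 10^5 per well) seeded in six-well plates 24 h, treated at 0–40 μM for 24 h or 48 h, harvested, washed twice in cold PBS, stained with Annexin V-FITC/PI and analysed by flow cytometry; early (Annexin V only) and late (Annexin V and PI) apoptotic fractions quantified; three experiments.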

[8] = tested on: CT26; experiment: Induction of apoptosis in mouse CT26 cells assessed as necrotic cells at 40 uM after 48 hrs by Annexin V-FITC/propidium iodide staining-based flow cytometric analysis (reference value: 1.80 %); format: functional; in short: as §1
[9] = tested on: HCT-116; experiment: Antiinvasive activity against human HCT116 cells after 48 hrs by crystal violet staining based light microscopic analysis; format: functional, cell-based
In short: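 Transwell membrane upper surface coated with Matrigel diluted 1:5 in serum-free medium. 5 × 10^4 cells in serum-free medium in upper part, 10% FBS medium below, treated with various concentrations for 48 h. Non-invading cells removed; underside cells fixed in methanol, stained with 0.5% crystal violet, counted by light microscopy; expressed as % inhibition versus untreated.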

[10] = target: Signal transducer and activator of transcription 3 (Homo sapiens) (UniProt P40763); experiment: Inhibition of STAT3 phosphorylation in human HCT116 cells after 48 hrs by Western blot analysis; format: cell-based
In short: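 HCT116 cells treated 48 h with PEC at 0, 10, 20 and 40 μM, lysed in RIPA. Equal protein by Lowry, SDS-PAGE, PVDF transfer. Block 1 h at 37 °C, anti-Stat3 and anti-p-Stat3 Tyr705 overnight at 4 °C, secondary 1 h, ECL. β-actin loading control; bands quantified by densitometry.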

[11] = tested on: HCT-116; experiment: Antimetastatic activity against human HCT116 assessed as inhibition of MMP-9 expression after 48 hrs by Western blot analysis; format: functional, cell-based
In short: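 Cells treated 48 h at 0, 10, 20 and 40 μM, washed in cold PBS, lysed in RIPA; protein equalized by Lowry assay, resolved by SDS-PAGE, transferred to PVDF, blocked 1 h at 37 °C, primary antibody overnight at 4 °C, secondary 1 h, ECL detection, densitometry. β-actin loading control.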

[12] = tested on: HCT-116; experiment: Antimigratory activity against human HCT116 cells assessed as inhibition of cell migration after 48 hrs by crystal violet staining based Boyden-chamber cell migration assay; format: functional; in short: as §3
[13] = tested on: CT26; experiment: Antimetastatic activity against mouse CT26 cells allografted in Balb/c mouse assessed as inhibition of MMP -9 protein expression in tumour tissue at 25 to 50 mg/kg, ip administered daily for 14 days starting from 6 days post implantation by immunohistochemical analysis; format: functional, organism-based
In short: (§5)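 Female BALB/c mice (6–8 weeks) injected ip with 5 × 10^5 CT26 cells; from day 6, randomized (eight per group) to ip vehicle, 25 or 50 mg/kg once daily for 14 days. Abdominal circumference and body weight every 3 days; abdominal nodules counted by eye and weighed; spleens assessed; paraffin tumour sections immunostained (Ki-67, MMP-9, p-Stat3) with DAB detection.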

[14] = tested on: CT26; experiment: Antitumor activity against mouse CT26 cells allografted in Balb/c mouse assessed as inhibition of Ki-67 positive cells in tumour tissue at 25 to 50 mg/kg, ip administered daily for 14 days starting from 6 days post implantation by immunohistochemical analysis; format: functional, organism-based; in short: as §5
[15] = tested on: CT26; experiment: Antimetastatic activity against mouse CT26 cells allografted in Balb/c mouse assessed as increase in infiltration of CD8+ T cells in blood at 25 mg/kg, ip administered daily for 14 days starting from 6 days post implantation flow cytometric analysis (reference value: 1.35 %); format: functional
[16] = tested on: HCT-116; experiment: Induction of apoptosis in human HCT116 cells assessed as late apoptotic cells at 40 uM after 48 hrs by Annexin V-FITC/propidium iodide staining-based flow cytometric analysis (reference value: 3.87 %); format: functional; in short: as §4
[17] = tested on: CT26; experiment: Induction of apoptosis in mouse CT26 cells assessed as necrotic cells at 20 uM after 48 hrs by Annexin V-FITC/propidium iodide staining-based flow cytometric analysis (reference value: 1.80 %); format: functional; in short: as §1
[18] = tested on: HCT-116; experiment: Induction of apoptosis in human HCT116 cells assessed as late apoptotic cells at 10 uM after 48 hrs by Annexin V-FITC/propidium iodide staining-based flow cytometric analysis (reference value: 3.87 %); format: functional; in short: as §4
[19] = tested on: HCT-116; experiment: Induction of apoptosis in human HCT116 cells assessed as viable cells at 10 uM after 48 hrs by Annexin V-FITC/propidium iodide staining-based flow cytometric analysis (reference value: 86.7 %); format: functional; settings: HCT-116, 48 h, read-out: Activity; in short: as §4

Signal transducer and activator of transcription 3 (Homo sapiens), sequence (P40763 whole entry): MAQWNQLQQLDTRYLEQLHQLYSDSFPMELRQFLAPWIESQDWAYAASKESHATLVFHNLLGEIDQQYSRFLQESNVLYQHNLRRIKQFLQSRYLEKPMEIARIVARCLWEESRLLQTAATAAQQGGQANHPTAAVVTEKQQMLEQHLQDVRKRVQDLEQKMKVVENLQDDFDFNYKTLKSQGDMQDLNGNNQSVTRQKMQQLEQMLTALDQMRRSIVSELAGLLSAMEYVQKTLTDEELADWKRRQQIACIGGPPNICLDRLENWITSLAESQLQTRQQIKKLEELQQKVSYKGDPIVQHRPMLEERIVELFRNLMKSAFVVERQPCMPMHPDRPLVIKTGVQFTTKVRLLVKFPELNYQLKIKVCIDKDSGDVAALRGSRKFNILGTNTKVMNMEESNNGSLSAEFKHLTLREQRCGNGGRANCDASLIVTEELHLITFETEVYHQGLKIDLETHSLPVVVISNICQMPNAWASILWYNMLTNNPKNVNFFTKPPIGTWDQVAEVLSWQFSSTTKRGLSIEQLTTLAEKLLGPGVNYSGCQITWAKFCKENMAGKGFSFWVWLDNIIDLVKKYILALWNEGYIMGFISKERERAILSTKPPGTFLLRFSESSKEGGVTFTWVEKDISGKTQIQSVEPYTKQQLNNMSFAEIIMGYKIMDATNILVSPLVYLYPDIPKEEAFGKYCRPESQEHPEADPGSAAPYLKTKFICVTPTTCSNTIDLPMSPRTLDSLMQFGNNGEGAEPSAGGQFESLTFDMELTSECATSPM

inhibition [10]: Dose-dependent effect
SMILES: COc1ccc(-c2cc(=O)c3c(O)c(OC)c(O)cc3o2)cc1 [PECTOLINARIGENIN]
Activity [1]: 13.4%
Activity [2]: 12.4%
inhibition [3]: Active
inhibition [4]: Active
inhibition [5]: Dose-dependent effect
inhibition [6]: Tde
Activity [7]: 8.86%
Activity [8]: 3.09%
inhibition [9]: Dose-dependent effect
inhibition [11]: Dose-dependent effect
inhibition [12]: Dose-dependent effect
inhibition [13]: Active
inhibition [14]: Active
Activity [15]: 2.59%
Activity [16]: 9.67%
Activity [17]: 1.94%
Activity [18]: 5.81%
viability at 10 µM [19]: 85.1%
